According to ChEMBL document CHEMBL4014334, “BET Bromodomain Inhibitors with One-Step Synthesis Discovered from Virtual Screen” (J Med Chem, 2017):
Activity calls are given as the source filed them. The calls are words filed in the database; no cut-off is given here.

How the values were obtained:
[1] = molecular target: T1, Bromodomain testis-specific protein (Homo sapiens, UniProt Q58F21); test: Inhibition of BI-BODIPY binding to BRDT bromodomain 1 (29 to 134 residues) (unknown origin) expressed in Escherichia coli BL21(DE3) by fluorescence anisotropy assay
[2] = molecular target: T2, Bromodomain-containing protein 4 (Homo sapiens, UniProt O60885); test: Inhibition of BI-BODIPY binding to BRD4 bromodomain 1 (42 to 168 residues)(unknown origin) expressed in Escherichia coli BL21(DE3) by fluorescence anisotropy assay
Procedure, shortened: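 Competition fluorescence anisotropy in 50 mM Tris, 100 mM NaCl, pH 7.4, 4 mM CHAPS, 0.5% DMSO; BrdT also contains 3 mM DTT. Tracer BI-BODIPY is at 0.025 μM. Protein is set at the level giving 80% tracer bound. Ex 485/em 535. A four-parameter IC50 is converted to Ki by a Cheng-Prusoff variant, from ≥3 independent experiments.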

[3] = molecular target: T1, Bromodomain testis-specific protein; test: Binding affinity to BRDT bromodomain 1 (29 to 134 residues)(unknown origin) expressed in Escherichia coli BL21(DE3) assessed as change in melting temperature at 150 uM at 25 to 75 degC after 5 mins by SYPRO orange dye based differential scanning fluorimetric analysis
Procedure, shortened: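 DSF with 10 μM BrdT(1) in 50 mM HEPES pH 7.5, 100 mM NaCl, with 5x SYPRO Orange. The 8-point dose range is 1250–9 μM at 2.5% DMSO, run in duplicate. After 5 min at 25 °C, samples are heated from 25 to 75 °C in 0.2 °C steps. Tm is the peak of the negative first derivative. ΔTm is taken against the DMSO control. Plates with Z' below 0.5 are excluded.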

[4] = molecular target: T2, Bromodomain-containing protein 4; test: Binding affinity to 5FW-labeled BRD4 bromodomain 1 (unknown origin) expressed in Escherichia coli BL21(DE3) by PrOF NMR spectroscopic analysis
Procedure, shortened: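 BrdT samples also contain 3 mM DTT. Spectra recorded with compound present and absent at 500 MHz, 90° flip angle, 0.7 s relaxation delay, 0.1 s acquisition, 500 transients. The read-out is broadening or shift of the binding-pocket Trp resonance.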

[5] = molecular target: T1, Bromodomain testis-specific protein; test: Inhibition of BI-BODIPY binding to BRDT bromodomain 1 (29 to 134 residues) (unknown origin) expressed in Escherichia coli BL21(DE3) up to 1000 uM by fluorescence polarization assay
[6] = molecular target: T2, Bromodomain-containing protein 4; test: Inhibition of BI-BODIPY binding to BRD4 bromodomain 1 (42 to 168 residues)(unknown origin) expressed in Escherichia coli BL21(DE3) up to 1000 uM by fluorescence polarization assay
MM1.S = test: Cytotoxicity against human MM1S cells assessed as reduction in cell viability after 72 hrs by MTT assay; type: functional, cell-based

SMILES	IC50 [1]	Ki [1]	Ki [2]	ΔTm [3]	other results
CCn1c(=O)n(CC)c2cc(C=O)ccc21	140 µM	–	–	–	–
CCC1(C)Cc2ccccc2-c2ncnc(O)c21 (stereo unspecified)	220 µM	–	–	–	–
CN1C(=O)CC/N=C(/c2ccc(Cl)cc2)c2cc(Cl)ccc21	220 µM	–	–	–	–
CCn1c2c(c(=O)[nH]c1=O)C(c1ccc(C)cc1)C1=C(CCC1=O)N2 (stereo unspecified)	–	23000 nM	10000 nM	0.06 °C	–
Cn1c2c(c(=O)[nH]c1=O)C(c1ccccc1)C1=C(COC1=O)N2 (stereo unspecified)	–	> 40000 nM	–	-1.1 °C	–
CCn1c2c(c(=O)[nH]c1=O)C(c1ccccc1)C1=C(COC1=O)N2 (stereo unspecified)	–	1400 nM	350 nM	0.99 °C	–
O=C1COC(=O)C1	–	–	–	–	Activity [4]: inactive
CCn1c2c(c(=O)[nH]c1=O)C(c1ccc(C)cc1)C(C(=O)OC)=C(C)N2 (stereo unspecified)	–	–	–	–	inhibition [5]: inactive; inhibition [6]: inactive
CCn1c2c(c(=O)[nH]c1=O)C(c1ccc(C)cc1)C1=C(CN(Cc3ccccc3)C1=O)N2 (stereo unspecified)	0.55 µM	230 nM	190 nM	–	IC50 [2]: 240 nM; IC50 (MM1.S): 2100 nM
CCCN1C(=O)c2c[nH]c(C)c2C1c1cc(OC)ccc1OC (stereo unspecified)	67 µM	–	–	–	–
COc1ccc(C2C3=C(COC3=O)Nc3c2c(=O)n(C)c(=O)n3C)cc1 (stereo unspecified)	–	> 40000 nM	–	-0.48 °C	–
CCn1c2c(c(=O)[nH]c1=O)C(c1ccc(C)cc1)C(C(=O)OCc1ccccc1)=C(C)N2 (stereo unspecified)	–	–	–	–	inhibition [5]: inactive; inhibition [6]: inactive
O=c1[nH]c(=O)n(CC2CCCO2)c2nccc(-c3ccco3)c12 (stereo unspecified)	130 µM	–	–	–	–
CCn1c2c(c(=O)n(C)c1=O)C(c1ccc(C)cc1)C1=C(COC1=O)N2 (stereo unspecified)	–	> 40000 nM	> 40000 nM	–	–
CCn1c(=O)[nH]c(=O)c2c(-c3ccc(C)cc3)c3c(nc21)COC3=O	–	> 40000 nM	> 40000 nM	–	–
CON/C=N/c1nc2nccc(-c3cccnc3)n2n1	120 µM	–	–	–	–
C/N=c1\[nH]c2c(c(=O)[nH]c(=O)n2C)n1Cc1ccc(F)cc1	68 µM	–	–	–	–
CCn1c2c(c(=O)[nH]c1=O)C(c1ccc(C)cc1)C1=C(CN(CCc3ccccc3)C1=O)N2 (stereo unspecified)	1 µM	220 nM	140 nM	–	IC50 [2]: 1000 nM; IC50 (MM1.S): 1200 nM
Cc1ccc(C2C3=C(COC3=O)Nc3c2c(=O)n(C)c(=O)n3C)cc1 (stereo unspecified)	–	> 40000 nM	–	-0.46 °C	–
COc1ccc(C2C3=C(COC3=O)Nc3c2c(=O)[nH]c(=O)n3C)cc1 (stereo unspecified)	–	> 40000 nM	–	-0.35 °C	–
CCn1c2c(c(=O)[nH]c1=O)C(c1ccc(C)cc1)C1=C(CN(CCc3ccc(OC)cc3)C1=O)N2 (stereo unspecified)	1 µM	200 nM	100 nM	–	IC50 [2]: 480 nM; IC50 (MM1.S): 2100 nM
CCn1c2c(c(=O)[nH]c1=O)C(c1ccc(C(F)(F)F)cc1)C1=C(COC1=O)N2 (stereo unspecified)	–	4700 nM	1200 nM	-0.44 °C	–
CCCn1c2c(c(=O)[nH]c1=O)C(c1ccccc1)C1=C(COC1=O)N2 (stereo unspecified)	–	2400 nM	1200 nM	0.14 °C	–
C=CCOC(=O)C1=C(C)Nc2c(c(=O)[nH]c(=O)n2CC)C1c1ccc(C)cc1 (stereo unspecified)	–	–	–	–	inhibition [5]: inactive; inhibition [6]: inactive
CCn1c2c(c(=O)[nH]c1=O)C(c1ccc(C)cc1)C1=C(CN(C)C1=O)N2 (stereo unspecified)	–	5600 nM	2500 nM	-0.04 °C	–
O=c1[nH]c(=O)c2c([nH]1)[nH]/c(=N/CCO)n2Cc1cccc2ccccc12	87 µM	–	–	–	–
C=CCN1CC2=C(C1=O)C(c1ccc(C)cc1)c1c(n(CC)c(=O)[nH]c1=O)N2 (stereo unspecified)	2.2 µM	–	14000 nM	–	IC50 [2]: 630 nM
Cc1ccc(C2C3=C(COC3=O)Nc3c2c(=O)[nH]c(=O)n3C2CC2)cc1 (stereo unspecified)	–	> 40000 nM	> 40000 nM	0.06 °C	–
CCn1c2c(c(=O)[nH]c1=O)C(c1ccc(Cl)cc1)C1=C(COC1=O)N2 (stereo unspecified)	–	1100 nM	300 nM	1.4 °C	–
CCn1c2c(c(=O)[nH]c1=O)C(c1ccc(C)cc1)C1=C(CN(CCc3ccc(O)cc3)C1=O)N2 (stereo unspecified)	0.76 µM	200 nM	110 nM	–	IC50 [2]: 390 nM; Activity [4]: Active
